Measurements from ChEMBL document CHEMBL2029291, “Synthesis and structure-activity relationships of new quinolone-type molecules against Trypanosoma brucei” (J Med Chem, 2012).
Structures can show the parent of a compound that is named as a salt. Activity calls are given as the source filed them. The calls are words filed in the database; no cut-off is given here.

Tests used:
[1] = system: Trypanosoma brucei brucei; experiment: Antitrypanosomal activity against Trypanosoma brucei brucei TC221 […] after 72 hrs by alamar blue assay; format: functional, organism-based; settings: for IC50: TC221, 72 h
Procedure, shortened: (§1)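 Trypomastigote T. b. brucei TC 221 grown in Baltz medium, seeded at 10⁴ per mL and exposed to graded compound concentrations (dissolved in DMSO or 0.1 M NaOH). Incubated at 37 °C, 5% CO₂ for 72 h, with a reading also taken at 48 h. AlamarBlue absorbance read at 550/630 nm. IC50 by linear interpolation; duplicate tests, mean and SD.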

[2] = system: Trypanosoma brucei brucei; experiment: Antitrypanosomal activity against Trypanosoma brucei brucei TC221 […] after 48 hrs by alamar blue assay; format: functional, organism-based; settings: for IC50: TC221, 48 h; procedure, shortened: as §1
[3] = Cytotoxicity against mouse J774.1 cells after 48 hrs by alamar blue assay; format: cell-based; settings: J774.1, 48 h
Procedure, shortened: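 J774.1 macrophages kept in complete Click RPMI, detached by scraping, PBS-washed, suspended at 2 × 10⁶ cells/mL and plated in phenol-red-free RPMI with or without compound. AlamarBlue added and absorbance read 24 and 48 h later. Compound-free wells taken as 100% growth. Effects of cell density, incubation time and DMSO level were controlled. Tested in duplicate.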

[4] = Selectivity index, ratio of IC50 for mouse J774.1 cells to IC50 for Trypanosoma brucei brucei TC221; format: toxicity; settings: read-out: Ratio IC50
[5] = Lipophilicity, log P of the compound by RP-HPLC analysis; format: physicochemical
Procedure, shortened: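 LogP by RP-HPLC on a C18 Inertsil ODS-2 column. Mobile phase was methanol/10 mM phosphate buffer pH 7.4 (70:30) at 1.5 mL/min. Samples were at 4 μg/mL, detected at 254.4 nm, and run in duplicate. Capacity ratio was calculated as k′ = (tr − to)/to.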

[6] = system: Trypanosoma brucei rhodesiense; experiment: Antitrypanosomal activity against Trypanosoma brucei rhodesiense STIB900 […] after 48 hrs by alamar blue assay; format: functional, organism-based
[7] = Selectivity index, ratio of IC50 for mouse J774.1 cells to IC50 for Trypanosoma brucei rhodesiense STIB900; format: toxicity; settings: read-out: Ratio IC50
Procedure, shortened: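 Selectivity index is the J774.1 IC50 divided by the trypanosome IC50. J774.1 macrophages were kept in complete Click RPMI, washed, and plated in phenol red-free RPMI with compound. AlamarBlue was added and plates were read 24 and 48 h later. Absorbance without compound was set as 100% growth.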

[8] = Chemical stability of the compound in 35% cremophore RH40, 45% capmul MCM C8, 10% triethylcitrate and 10% ethanol after 24 hrs; format: physicochemical
Procedure, shortened: (§2)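 Oral preconcentrate of Cremophor RH40 (35%), Capmul MCM C8 (45%), triethylcitrate (10%) and ethanol (10%) was tested for dissolving compound at 10 mg/mL. Stability of the emulsion formed in aqueous solution was observed over time.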

[9] = Aqueous solubility of the compound in 10% Tween 80; format: physicochemical; settings: buffer
Procedure, shortened: (§3)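 Water solubility was assessed after adding 10% Tween 80 or 10% Cremophor RH40 to the compound.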

[10] = Aqueous solubility of the compound in 10% Cremophore RH40; format: physicochemical; settings: buffer; procedure, shortened: as §3
[11] = Aqueous solubility of the compound in 35% cremophore RH40, 45% capmul MCM C8, 10% triethylcitrate and 10% ethanol; format: physicochemical; settings: buffer; procedure, shortened: as §2
[12] = system: Trypanosoma brucei rhodesiense; experiment: Antitrypanosomal activity against Trypanosoma brucei rhodesiense STIB900 infected in NMRI mouse at 50 mg/kg, po administered on day 3 to 6 post infection measured every second day up to 6 days post infection; format: functional, organism-based; set-up: dose 50 mg/kg
Procedure, shortened: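 Acute mouse model with T. b. rhodesiense STIB900-infected NMRI mice. Compound was given orally as a 1:1 aqueous dilution of a 10 mg/mL preconcentrate (Cremophor RH40 35%, Capmul MCM C8 45%, triethylcitrate 10%, ethanol 10%). An untreated control group was included. Parasitemia was checked every second day to day 6, and survival was recorded. Aparasitemic survivors at 60 days were counted as cured.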

[13] = system: Trypanosoma brucei; experiment: Antitrypanosomal activity in topoisomerase 2-knockout BSF Trypanosoma brucei assessed as assessed as shrinkage of kinetoplast over time at IC50 concentration after 72 hrs by […]; format: functional, organism-based
Procedure, shortened: (§4)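 RNAi against mitochondrial topoisomerase II in the BSF mitochondrion marker line. A 500 bp topoII fragment in p2T7-177 was transfected by nucleofection, with puromycin selection at 0.3 μg/mL. RNAi was induced with 1 μg/mL tetracycline. Knockdown was confirmed by Northern blot at 24 h, with tubulin as reference. Growth and DAPI-stained kinetoplast loss were followed over time.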

[14] = system: Trypanosoma brucei; experiment: Antitrypanosomal activity in topoisomerase 2-knockout BSF Trypanosoma brucei assessed as assessed as shrinkage of kinetoplast over time at IC50 concentration after 48 hrs by […]; format: functional, organism-based; procedure, shortened: as §4
[15] = system: Trypanosoma brucei brucei; experiment: Cell cycle arrest in GFP-labeled Trypanosoma brucei brucei assessed as increase in segregated 1K1N cell population at IC50 concentration after 42 hrs by DAPI staining-based fluorescence microscopic analysis

SMILES	IC50 [1] [µM]	IC50 [2] [µM]	IC50 [3] [µM]	selectivity ratio [4]	also measured
CCn1cc(C(=O)O)c(=O)c2ccc(C(F)(F)F)cc21	> 40	> 40	> 100	> 2.5	–
NC(=O)C1CCN(c2cc3c(cc2F)c(=O)c(C(=O)NCc2ccccc2)cn3C2CC2)CC1	1.91	1.07	51.2	47.9	logP ([5]; read-out: logP): 2.4
CCCCn1cc(C(=O)NCc2ccccc2)c(=O)c2cc(F)c(N(C)C)cc21	0.92	0.68	> 100	> 147	logP ([5]; read-out: logP): 2.4
CCOC(=O)c1cnc2cc(C(F)(F)F)ccc2c1O	–	–	–	–	Activity [1]: inactive; Activity [2]: inactive
CCCCn1cc(C(=O)NCc2ccc([N+](=O)[O-])cc2)c(=O)c2cc(F)c(N3CCC(C(N)=O)CC3)cc21	0.58	0.54	> 100	> 185	logP ([5]; read-out: logP): 2.4
NC(=O)C1CCN(c2cc3c(cc2F)c(=O)c(C(=O)O)cn3C2CC2)CC1	> 40	> 40	> 100	> 2.5	–
CCCCn1cc(C(=O)NCc2ccccc2)c(=O)c2cc(F)c(N3CCC(C(N)=O)CC3)cc21	1.98	1.09	47	43.1	logP ([5]; read-out: logP): 2.4
N=C(N)c1ccc(OCCCCCOc2ccc(C(=N)N)cc2)cc1 [PENTAMIDINE ISETHIONATE]	–	0.0029	–	–	–
CCCCn1cc(C(=O)NCc2ccccc2)c(=O)c2cc(F)c(N3CCOCC3)cc21	0.05	0.047	57	1140	IC50 [6]: 0.009 µM; selectivity ratio [7]: 6330; logP [5]: 2.4; Stability [8]: Stable; solubility [9]: Insoluble; solubility [10]: Insoluble; solubility [11]: soluble; Activity [12]: inactive; Activity [13]: Active; Activity [14]: Active; Activity [15]: Active
CCCCn1cc(C(=O)NCc2ccc(OC)c([N+](=O)[O-])c2)c(=O)c2cc(F)c(N3CCC(C(N)=O)CC3)cc21	4.14	3.07	> 100	> 32.6	–
CCCn1cc(C(=O)NCc2ccc(OC)cc2)c(=O)c2cc(F)c(N3CCC(C(N)=O)CC3)cc21	3.12	2.28	41.4	18.2	–
O=C(O)c1cn(C2CC2)c2cc(N3CCNCC3)c(F)cc2c1=O	–	–	–	–	Activity [15]: Active
CCCn1cc(C(=O)O)c(=O)c2cc(F)c(Cl)cc21	> 40	> 40	> 100	> 2.5	–
CCn1cc(C(=O)Nc2ccc(Cl)c(F)c2)c(=O)c2ccc(C(F)(F)F)cc21	> 40	> 40	> 100	> 2.5	–
NC(=O)C1CCN(c2cc3c(cc2F)c(=O)c(C(=O)NCc2ccco2)cn3C2CC2)CC1	12.1	8.89	> 100	> 11.2	–
CCn1cc(C(=O)NCc2ccc(OC)cc2)c(=O)c2ccc(C(F)(F)F)cc21	6.37	7.31	> 100	> 13.7	–
Nc1nc(N)nc(Nc2ccc([As]3SCC(CO)S3)cc2)n1 (configuration not stated) [MELARSOPROL]	–	0.0026	–	–	–
COc1ccc(CNC(=O)c2cn(C3CC3)c3cc(N4CCC(C(N)=O)CC4)c(F)cc3c2=O)cc1	2.56	2.75	> 100	> 36.4	–

SMILES	IC50 [1] [µM]	IC50 [2] [µM]	IC50 [3] [µM]	selectivity ratio [4]	also measured
Cc1ccc(C(=O)Nc2ccc(S(=O)(=O)O)c3cc(S(=O)(=O)O)cc(S(=O)(=O)O)c23)cc1NC(=O)c1cccc(NC(=O)Nc2cccc(C(=O)Nc3cc(C(=O)Nc4ccc(S(=O)(=O)O)c5cc(S(=O)(=O)O)cc(S(=O)(=O)O)c45)ccc3C)c2)c1 [SURAMIN HEXASODIUM]	–	0.31	–	–	–
CCCCn1cc(C(=O)NCc2ccccc2)c(=O)c2cc(F)c(N3CCCCC3)cc21	1.04	0.67	47.8	71.3	logP ([5]; read-out: logP): 2.4
CCCCn1cc(C(=O)O)c(=O)c2cc(F)c(N(C)Cc3ccccc3)cc21	23	17.2	43.2	2.51	–
CCOC(=O)c1c[nH]c2cc(Cl)c(F)cc2c1=O	–	–	–	–	Activity [1]: inactive; Activity [2]: inactive
CCCCn1cc(C(=O)NCc2ccccc2)c(=O)c2cc(F)c(N(C)Cc3ccccc3)cc21	10.8	5.4	86	15.9	–
CCCCn1cc(C(=O)O)c(=O)c2cc(F)c(N3CCC(C(N)=O)CC3)cc21	> 40	> 40	> 100	> 2.5	–
CCCCn1cc(C(=O)NCc2ccco2)c(=O)c2cc(F)c(N3CCC(C(N)=O)CC3)cc21	1.84	1.03	41.4	40.2	logP ([5]; read-out: logP): 2.4
CCCn1cc(C(=O)NCc2ccccc2)c(=O)c2cc(F)c(N3CCC(C(N)=O)CC3)cc21	1.25	0.75	43.7	58.3	logP ([5]; read-out: logP): 2.4
NCCCC(N)(C(=O)O)C(F)F (configuration not stated) [EFLORNITHINE HYDROCHLORIDE]	–	22.9	–	–	–
CCCn1cc(C(=O)O)c(=O)c2cc(F)c(N3CCC(C(N)=O)CC3)cc21	> 40	> 40	> 100	> 2.5	–
CCCCn1cc(C(=O)O)c(=O)c2cc(F)c(Cl)cc21	> 40	> 40	> 100	> 2.5	–
CCCCn1cc(C(=O)O)c(=O)c2cc(F)c(N3CCOCC3)cc21	22.2	19.2	> 100	> 5.21	–
CCCCn1cc(C(=O)NCc2ccc(O)cc2)c(=O)c2cc(F)c(N3CCC(C(N)=O)CC3)cc21	5.12	3.09	41.6	13.5	–
CCCCn1cc(C(=O)O)c(=O)c2cc(F)c(N(C)C)cc21	> 40	> 40	> 100	> 2.5	–
CCCCn1cc(C(=O)NCc2ccccc2)c(=O)c2cc(F)c(-c3ccccc3)cc21	> 40	> 40	> 100	> 2.5	–
CCCCn1cc(C(=O)NCc2ccc(OC)cc2)c(=O)c2cc(F)c(N3CCC(C(N)=O)CC3)cc21	1.45	0.78	40.8	52.3	logP ([5]; read-out: logP): 2.4; Activity [13]: Active; Activity [14]: Active; Activity [15]: Active
CCCn1cc(C(=O)NCc2ccco2)c(=O)c2cc(F)c(N3CCC(C(N)=O)CC3)cc21	4.84	4.6	56.9	12.4	–
CCCCn1cc(C(=O)O)c(=O)c2cc(F)c(N3CCCCC3)cc21	18.1	14.6	93	6.39	–
